HTR5A inv ag: counter-screen for OPRM1-OPRD1 inverse agonists: human HTR5A inverse agonism. P47898. HTR5A cell line, luminescence. inhibition, % at 9.3 µM. 0.083% of 340,000 active. AID 504634; in the data active = inhibition mostly above about 23%, no sharp cut-off; inactive = mostly below about 18%;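 note: 0% = cells with DMSO and 100% = no-cell wells with DMSO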
MOR-DOR ag: agonists of human mu-delta opioid receptor heterodimerization. P35372+P41143. cells, OPRM1-OPRD1 heterodimerization, luminescence. activation, % at 9.3 µM. 0.3% of 340,000 active;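 note: 0% = vehicle-treated cells and 100% = reference agonist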
Target sequence (P35372 whole entry, looked up): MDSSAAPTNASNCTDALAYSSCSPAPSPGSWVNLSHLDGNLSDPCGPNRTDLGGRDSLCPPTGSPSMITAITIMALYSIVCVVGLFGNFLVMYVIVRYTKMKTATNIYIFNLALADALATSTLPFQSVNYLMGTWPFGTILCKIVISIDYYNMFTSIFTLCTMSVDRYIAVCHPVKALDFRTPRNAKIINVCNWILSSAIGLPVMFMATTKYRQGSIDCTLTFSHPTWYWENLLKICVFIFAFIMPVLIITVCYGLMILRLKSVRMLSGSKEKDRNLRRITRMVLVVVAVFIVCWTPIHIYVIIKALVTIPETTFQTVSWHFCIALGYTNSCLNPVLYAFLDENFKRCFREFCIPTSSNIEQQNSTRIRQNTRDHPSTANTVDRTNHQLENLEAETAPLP
Target sequence (P41143 whole entry, looked up): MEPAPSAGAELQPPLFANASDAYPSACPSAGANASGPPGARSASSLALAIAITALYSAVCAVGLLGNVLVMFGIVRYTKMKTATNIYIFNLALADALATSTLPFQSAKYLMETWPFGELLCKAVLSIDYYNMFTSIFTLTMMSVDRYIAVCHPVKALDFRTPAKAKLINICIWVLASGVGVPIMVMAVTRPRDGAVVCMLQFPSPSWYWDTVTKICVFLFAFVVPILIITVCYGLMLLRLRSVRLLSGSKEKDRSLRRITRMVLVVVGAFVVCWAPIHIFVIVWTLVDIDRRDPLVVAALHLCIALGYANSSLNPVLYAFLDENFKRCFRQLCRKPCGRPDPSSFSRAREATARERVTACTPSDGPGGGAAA
Hep lipid drop: modulators of hepatic lipid droplet formation | inhibition, % at 6.5 µM | AML12 mouse hepatocytes, oleate lipid droplets, BODIPY imaging | 0.4% of 240,000 active;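 active = lipid droplet intensity inhibited by at least 50%, with more than 500 cells counted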
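Test system: AML12 mouse liver cells; schedule: overnight exposure; technique: high-content imaging of BODIPY-stained droplets and DAPI nuclei; read-out: % inhibition of corrected integrated BODIPY droplet signal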
OPRM1-OPRD1 inv: inverse agonists of human mu-delta opioid receptor heterodimerization; P35372+P41143; cell-based MOR-DOR heterodimer luminescence, inverse agonism; inhibition, % at 9.3 µM; 0.21% of 340,000 active; AID 504357; in the data active = inhibition above about 22%, passing the limit was not always enough;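 note: 0% = cells with DMSO and 100% = wells without cells with DMSO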
HTR5A ag: counter-screen for OPRM1-OPRD1 agonists: human HTR5A agonism; HTR5A agonist assay, luminescence, cell-based; P47898; 0.61% of 340,000 active; activation, % at 9.3 µM; AID 504692; in the data active = activation mostly above about 9.5%, no sharp cut-off; inactive = mostly below about 7.6%;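 note: 0% = cells with vehicle only and 100% = reference agonist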
Hep lipid conf: hepatic lipid droplet formation inhibition, confirmed; inhibition, % at 5.2 µM; 65% of 870 active; shares compounds with Hep lipid drop; AML12 mouse hepatocytes, BODIPY lipid droplet imaging; droplets induced with 100 µM oleic acid; AID 463183;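 active = inhibition of lipid droplet metric at least 50%, with more than 300 cells in each of four replicates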;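 note: plate controls were DMSO with oleic acid for no effect and 5 µM Triacsin-C for full effect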
AML12 tox img: toxic to AML12 mouse hepatocytes in counter-screen | 3% of 870 active | z-score at 5 µM | shares compounds with Hep lipid drop | DAPI nuclear morphology cytotoxicity imaging; stronger effect = higher value; cells fed 100 µM oleate overnight; in the data active = z-score above about 6.3;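 note: compound exposure lasted overnight at 37 °C before fixation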
OPRM1-D1 ag cf: confirmation of human OPRM1-OPRD1 heterodimerization agonists; shares compounds with MOR-DOR ag; cells, MOR-DOR heterodimerization, luminescence complementation; activation, % at 9.3 µM; 45% of 830 active; AID 504904;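 note: 0% = vehicle-treated cells and 100% = reference agonist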
HTR5A ag ctr2: counter-screen for OPRM1-OPRD1 agonists: human HTR5A agonism; HTR5A agonist counterscreen, cell luminescence; activation, % at 9.3 µM; 8% of 830 active; shares compounds with MOR-DOR ag; in the data active = activation above about 17%;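 note: 0% = vehicle-treated cells and 100% = reference agonist response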
An asterisk follows results filed as active; i = inactive; nt = no result given. Most compounds without a hit are left out; they make up all but 1.4% or so of the library. Cut-off read from the data, not from the text of the source, unless noted: active = activation above about 18%; inactive = the rest.

SMILES	HTR5A inv ag	MOR-DOR ag	Hep lipid drop	OPRM1-OPRD1 inv	HTR5A ag	others
O=c1c2ccccc2nc(/C=C/c2ccccc2)n1-c1ccccc1O	2	58*	10	-262	-1
C[C@@H]1O[C@@H](O[C@H]2C[C@@H](O)[C@]3(CO)[C@H]4[C@H](O)C[C@]5(C)[C@@H](C6=CC(=O)OC6)CC[C@]5(O)[C@@H]4CC[C@]3(O)C2)[C@H](O)[C@H](O)[C@H]1O	-33	70*	8	-386	30*	OPRM1-D1 ag cf=79*;HTR5A ag ctr2=6
COc1ccc2c(c1)c(CCN)c(C)n2Cc1ccccc1	-21	-3	-10	14	8
O=C(CN1CCCCC1)c1ccc(OC(F)F)cc1	-17	-2	12	13	7
CCCCn1c(NC(=O)c2ccc(Br)o2)c(C(=O)OCC)c2nc3ccccc3nc21	12	-11	2	55*	-5
CC(=O)O[C@H]1CC[C@@]2(C)C(=CC(=O)C3C2CC[C@@]2(C)C3C[C@H](OC(C)=O)[C@@H]2OC(C)=O)C1 (some centres not stated)	-35	-1	nt	7	9.0*
CCOC(=O)C1(c2ccccc2)CCN(CCC(=O)Nc2ccccc2OC)CC1	-24	92*	-30	-439	7	OPRM1-D1 ag cf=15;HTR5A ag ctr2=4
O=C1CSC2(CN3CCC2CC3)N1 (configuration not stated)	10	0	5	2	-4
O=C(c1cn(Cc2ccccc2)c2ccccc12)C1CC1	-28	1	12	-6	11*
CC(C)CNP(=S)(c1ccccc1)C(C)(C)C (configuration not stated)	4	-2	1	9	-2
CC1(C)CN=C(Nc2ccc(F)c(Cl)c2)S1	19	0	116*	1	0	Hep lipid conf=3;AML12 tox img=-0.0092
CCN(CC)c1ccc(CNCCc2ccc(F)cc2)cc1	-4	2	2	-12	1
CN(C)C(CNC(=O)Cc1c(Cl)cccc1Cl)c1ccccc1 (configuration not stated)	-3	145*	-6	i	1	OPRM1-D1 ag cf=1;HTR5A ag ctr2=4
CCC(C)C1(CC)C(=O)NC(=O)N=C1N (configuration not stated)	-8	-1	-1	6	3
CCC(=O)OC(Cc1ccccc1)(c1ccccc1)[C@H](C)CN(C)C (some centres not stated)	-22	81*	nt	-326	9	OPRM1-D1 ag cf=80*;HTR5A ag ctr2=-5
O=P(C(=Nc1ccc(Cl)cc1)N1CCOCC1)(N1CCOCC1)N1CCOCC1	18	-1	-4	7	0
CNC(=S)N1CCn2cccc2C1c1cccnc1 (configuration not stated)	-27	-3	-10	14	10*
N=c1sccn1Cc1ccccc1F	11	1	nt	-7	-3
CC(C)C12CN3CCN(CC(C3)/C1=N\O)C2	-12	-2	-17	13	12*
CCCN1CCC[C@@H](c2cccc(O)c2)C1	18	0	nt	1	3
COc1ccc2c(c1)NP(=S)(Oc1ccccc1)N2 (configuration not stated)	-33	1	10	-4	9.4*
CC1OC(OC2C(O)CC(OC3C(O)CC(OC4CCC5(C)C(CCC6C5CCC5(C)C(C7=CC(=O)OC7)C(O)CC65O)C4)OC3C)OC2C)CC(O)C1O (configuration not stated)	-76	62*	nt	-320	19*
COCCNC(=O)Cn1cc(C(=O)c2ccccc2F)c2ccccc21	-2	-1	0	6	1
CCCCn1c(N)c(C(=O)NCCN2CCOCC2)c2nc3ccccc3nc21	-1	-3	nt	15	0
CC1CC2(O)c3no[n+]([O-])c3CCC2N1O (configuration not stated)	24	-5	-12	25	-2
SMILES	HTR5A inv ag	MOR-DOR ag	Hep lipid drop	OPRM1-OPRD1 inv	HTR5A ag	others
CC(=O)O[C@@H]1CC[C@]2(C)C3CC[C@@]4(C)C(C[C@@H](O)[C@@H]4O)C3[C@@H](OC(C)=O)C[C@H]2C1 (some centres not stated)	-3	-2	nt	10	1
CCOC(=O)C1(c2ccccc2)CCN(CC(=O)c2ccc(NC(C)=O)cc2)CC1	6	-2	nt	8	-2
O=C1NC(=O)C(Nc2ccccc2)C(=O)N1	3	-2	nt	7	-1
COc1cc2c(cc1OC)-c1c(OC)c(OC)cc3c1[C@H](C2)[N+](C)(C)CC3	24	-1	18	7	-10
CCc1ccc(-n2c(O)c(C(C)=O)c(=O)[nH]c2=O)cc1 (tested in a mixture with another compound)	0	-3	70*	15	1	Hep lipid conf=23;AML12 tox img=-1.3
COC1CCC(OC2CC(C3(C)CCC4(CC(O)C(C)C(C(C)/C=C(\C)C(=O)C(C)CC(C)C(=O)O)O4)O3)OC3(OC(C4OC(O)(CO)C(C)CC4C)CC3C)C2C)OC1C (configuration not stated)	-30	19*	nt	-84	8
C[C@H]1O[C@@H](O[C@H]2[C@@H](O)C[C@H](O[C@H]3[C@@H](O)C[C@H](O[C@H]4CC[C@@]5(C)[C@H](CC[C@@H]6[C@@H]5CC[C@]5(C)[C@@H](C7=CC(=O)OC7)CC[C@]65O)C4)O[C@@H]3C)O[C@@H]2C)C[C@H](O)[C@@H]1O	nt	nt	14	nt	nt
CC12CCC(=O)C=C1CCC1C2CCC2(C)C(O)(C(=O)CO)CCC12O (configuration not stated)	2	-3	nt	13	-1
Cn1ncnc2c(=O)n(C)c(=O)nc1-2	-3	31*	nt	-143	20*
O=P(Oc1ccccc1)(Oc1ccccc1)c1ccccc1	-4	-1	-1	7	1
CCOC(=O)C1(c2ccccc2)CCN(CC(=O)Nc2cccc3ccccc23)CC1	-17	24*	-4	-165	1	OPRM1-D1 ag cf=11;HTR5A ag ctr2=1
CCOC(=O)C1(c2ccccc2)CCN(CCC(=O)Nc2ccc(F)cc2)CC1	-13	131*	nt	-492	1	OPRM1-D1 ag cf=153*;HTR5A ag ctr2=0
c1cc(OCCN2CC2)ccn1	1	-2	nt	12	0
Clc1ccc(CCC(Cn2ccnc2)Sc2c(Cl)cccc2Cl)cc1 (configuration not stated)	1	14	nt	-78	8
